{
  "source": "ChEMBL document CHEMBL5032502",
  "about": "“Syntheses, Biological Evaluations, and Mechanistic Studies of Benzo[c][1,2,5]oxadiazole Derivatives as Potent PD-L1 Inhibitors with In Vivo Antitumor Activity” (J Med Chem, 2021)",
  "note": "Active and inactive are the calls of the source. The calls are words filed in the database; no cut-off is given here.",
  "data": [
    {"molecular_target": "T1, Programmed cell death protein 1/Programmed cell death 1 ligand 1 (Homo sapiens, UniProt Q9NZQ7)", "T1 sequence (Q15116 whole entry)": "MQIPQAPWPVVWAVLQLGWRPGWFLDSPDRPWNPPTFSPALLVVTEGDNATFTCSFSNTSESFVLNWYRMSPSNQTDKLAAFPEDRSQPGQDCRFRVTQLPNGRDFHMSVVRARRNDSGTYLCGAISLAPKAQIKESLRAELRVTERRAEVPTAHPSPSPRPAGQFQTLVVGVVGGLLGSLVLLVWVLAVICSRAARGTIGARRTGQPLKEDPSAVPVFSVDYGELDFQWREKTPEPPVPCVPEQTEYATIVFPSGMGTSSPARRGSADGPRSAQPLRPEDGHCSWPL", "T1 sequence (Q9NZQ7 whole entry)": "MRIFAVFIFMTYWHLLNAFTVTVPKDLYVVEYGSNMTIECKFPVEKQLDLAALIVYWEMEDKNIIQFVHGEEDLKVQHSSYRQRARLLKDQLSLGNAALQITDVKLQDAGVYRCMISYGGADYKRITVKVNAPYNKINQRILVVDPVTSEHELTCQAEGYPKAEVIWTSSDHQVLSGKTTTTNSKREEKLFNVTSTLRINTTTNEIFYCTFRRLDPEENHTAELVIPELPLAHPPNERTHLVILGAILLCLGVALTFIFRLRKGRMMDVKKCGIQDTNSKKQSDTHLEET", "assay": "Inhibition of human PD-1/PD-L1 interaction assessed as blockade activity incubated for 15 mins by HTRF assay", "assay_type": "protein-complex assay", "conditions": "not given", "procedure,_shortened": "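Tag1-PD-L1 and Tag2-PD-1 proteins preincubated with compound (0.1 nM to 10 μM, triplicate) 15 min at room temperature, then anti-Tag1-Eu³⁺/anti-Tag2-XL665 added for 2 h at room temperature. Excitation 337 nm, emission 665 and […]. Signal taken as 665/615 ratio ×10 000; IC50 fitted from inhibition rates.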", "units": {"IC50": "nM"}, "values": [
      {"smiles": "O=C(O)[C@@H](CO)NCc1cc(Cl)c(OCc2cccc(-c3ccccc3)c2F)cc1OCc1ccc2nonc2c1", "IC50": 3.5},
      {"smiles": "O=C(O)[C@@H](CO)NCc1cc(Cl)c(OCc2cccc(-c3cccc(OCCCO)c3)c2Cl)cc1OCc1ccc2nonc2c1", "IC50": 60.9},
      {"smiles": "O=C(O)[C@@H](CO)NCc1cc(Cl)c(OCc2cccc(-c3cccc(F)c3)c2Br)cc1OCc1ccc2nonc2c1", "IC50": 8.2},
      {"smiles": "O=S(=O)(O)CCNCc1cc(Cl)c(OCc2cccc(-c3ccccc3)c2Br)cc1OCc1ccc2nonc2c1", "IC50": 26.9},
      {"smiles": "O=C(O)[C@@H](CO)NCc1cc(Cl)c(OCc2cccc(-c3cccc(O)c3)c2Cl)cc1OCc1ccc2nonc2c1", "IC50": 58.7},
      {"smiles": "OCCNCc1cc(Cl)c(OCc2cccc(-c3ccccc3)c2Br)cc1OCc1ccc2nonc2c1", "IC50": 30.8},
      {"smiles": "O=C(O)[C@@H](CO)NCc1cc(Cl)c(OCc2cccc(-c3cccc(OCCCO)c3)c2Br)cc1OCc1ccc2nonc2c1", "IC50": 30.9},
      {"smiles": "CS(=O)(=O)c1ccc(-c2cccc(COc3cc(OCc4ccc5nonc5c4)c(CN[C@H](CO)C(=O)O)cc3Cl)c2Cl)cc1", "IC50": "> 1000"},
      {"smiles": "O=C(O)[C@H]1C[C@@H](O)CN1Cc1cc(Cl)c(OCc2cccc(-c3ccccc3)c2Br)cc1OCc1ccc2nonc2c1", "IC50": 24.3},
      {"smiles": "O=C(O)[C@@H](CO)NCc1cc(F)c(OCc2cccc(-c3ccccc3)c2Cl)cc1OCc1ccc2nonc2c1", "IC50": 9.5},
      {"smiles": "Cc1c(COc2ccc(CN[C@H](CO)C(=O)O)c(OCc3cccc4nonc34)c2)cccc1-c1ccccc1", "IC50": 2160},
      {"smiles": "CC(=O)NCCNCc1cc(Cl)c(OCc2cccc(-c3ccccc3)c2Br)cc1OCc1ccc2nonc2c1", "IC50": 130},
      {"smiles": "O=C(O)[C@@H](CO)NCc1cc(Cl)c(OCc2cccc(-c3ccccc3)c2Cl)cc1OCc1ccc2nonc2c1", "IC50": 3.3},
      {"smiles": "O=C(O)[C@@H](CO)NCc1ccc(OCc2cccc(-c3ccccc3)c2C(F)(F)F)cc1OCc1ccc2nonc2c1", "IC50": 1380},
      {"smiles": "O=C(O)[C@@H](CO)NCc1cc(F)c(OCc2cccc(-c3ccccc3)c2Br)cc1OCc1ccc2nonc2c1", "IC50": 7.8},
      {"smiles": "O=C(O)[C@@H](CO)NCc1cc(Cl)c(OCc2cccc(-c3ccc(F)cc3)c2Cl)cc1OCc1ccc2nonc2c1", "IC50": 56.1},
      {"smiles": "Cc1c(COc2ccc(CN[C@H](CO)C(=O)O)c(OCc3cccc(C#N)c3)c2)cccc1-c1ccccc1", "IC50": 35.8},
      {"smiles": "O=C(O)[C@@H](CO)NCc1cc(Cl)c(OCc2cccc(-c3cccc(Cl)c3)c2Br)cc1OCc1ccc2nonc2c1", "IC50": 24.3},
      {"smiles": "O=C(O)CNCc1cc(Cl)c(OCc2cccc(-c3ccccc3)c2Br)cc1OCc1ccc2nonc2c1", "IC50": 33.7},
      {"smiles": "COc1cccc(-c2cccc(COc3cc(OCc4ccc5nonc5c4)c(CN[C@H](CO)C(=O)O)cc3Cl)c2Br)c1", "IC50": 7.8},
      {"smiles": "OC[C@H](O)CNCc1cc(Cl)c(OCc2cccc(-c3ccccc3)c2Br)cc1OCc1ccc2nonc2c1", "IC50": 14.6}
    ]},
    {"tested_on": "Jurkat", "assay": "Cytotoxicity against human Jurkat cells expressing PD-1/NFAT/Luc assessed as inhibition of cell viability at 0.1 to 10 uM incubated for 24 hrs by CCK8 assay", "assay_type": "functional, cell-based", "conditions": "dose 0.1-10 µM", "procedure,_shortened": "(§1)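 PD-1⁺/NFAT-luc/Jurkat cells seeded at 20 000 per well, treated with compound in medium with 1% final DMSO for 24 h. CCK8 added for 4 h, then absorbance read.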", "values": [
      {"smiles": "O=C(O)[C@@H](CO)NCc1cc(Cl)c(OCc2cccc(-c3ccccc3)c2F)cc1OCc1ccc2nonc2c1", "Activity": "inactive"},
      {"smiles": "O=C(O)[C@@H](CO)NCc1cc(Cl)c(OCc2cccc(-c3cccc(F)c3)c2Br)cc1OCc1ccc2nonc2c1", "Activity": "inactive"},
      {"smiles": "O=C(O)[C@@H](CO)NCc1cc(F)c(OCc2cccc(-c3ccccc3)c2Br)cc1OCc1ccc2nonc2c1", "Activity": "inactive"}
    ]},
    {"tested_on": "CHO-K1", "assay": "Cytotoxicity against CHO-K1 cells expressing PD-L1/aAPC assessed as inhibition of cell viability at 0.1 to 10 uM incubated for 24 hrs by MTT assay", "assay_type": "functional, cell-based", "conditions": "Cricetulus griseus, dose 0.1-10 µM", "procedure,_shortened": "(§2)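 PD-L1⁺/aAPC/CHO-K1 cells (2000/well) or MC38 cells (5000/well) allowed to adhere for 12 h, then exposed to compound in medium with 1% final DMSO for 24 h. MTT added for 4 h, medium replaced with DMSO, absorbance read.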", "values": [
      {"smiles": "O=C(O)[C@@H](CO)NCc1cc(Cl)c(OCc2cccc(-c3ccccc3)c2F)cc1OCc1ccc2nonc2c1", "Activity": "inactive"},
      {"smiles": "O=C(O)[C@@H](CO)NCc1cc(Cl)c(OCc2cccc(-c3cccc(F)c3)c2Br)cc1OCc1ccc2nonc2c1", "Activity": "inactive"},
      {"smiles": "O=C(O)[C@@H](CO)NCc1cc(F)c(OCc2cccc(-c3ccccc3)c2Br)cc1OCc1ccc2nonc2c1", "Activity": "inactive"}
    ]},
    {"tested_on": "MC-38", "assay": "Cytotoxicity against mouse MC38 cells assessed as inhibition of cell viability at 0.1 to 10 uM incubated for 24 hrs by MTT assay", "assay_type": "functional, cell-based", "conditions": "dose 0.1-10 µM", "procedure,_shortened": "as §2", "values": [
      {"smiles": "O=C(O)[C@@H](CO)NCc1cc(Cl)c(OCc2cccc(-c3ccccc3)c2F)cc1OCc1ccc2nonc2c1", "Activity": "inactive"},
      {"smiles": "O=C(O)[C@@H](CO)NCc1cc(Cl)c(OCc2cccc(-c3cccc(F)c3)c2Br)cc1OCc1ccc2nonc2c1", "Activity": "inactive"},
      {"smiles": "O=C(O)[C@@H](CO)NCc1cc(F)c(OCc2cccc(-c3ccccc3)c2Br)cc1OCc1ccc2nonc2c1", "Activity": "inactive"}
    ]},
    {"tested_on": "Jurkat", "assay": "Cytotoxicity against human Jurkat cells expressing PD-1/NFAT/Luc assessed as inhibition of cell viability at 10 uM incubated for 24 hrs by CCK8 assay", "assay_type": "functional, cell-based", "conditions": "not given", "procedure,_shortened": "as §1", "values": [
      {"smiles": "O=C(O)[C@H]1C[C@@H](O)CN1Cc1cc(Cl)c(OCc2cccc(-c3ccccc3)c2Br)cc1OCc1ccc2nonc2c1", "Activity": "Active"},
      {"smiles": "Cc1c(COc2ccc(CN[C@H](CO)C(=O)O)c(OCc3cccc(C#N)c3)c2)cccc1-c1ccccc1", "Activity": "Active"}
    ]},
    {"tested_on": "CHO-K1", "assay": "Cytotoxicity against CHO-K1 cells expressing PD-L1/aAPC assessed as inhibition of cell viability at 10 uM incubated for 24 hrs by MTT assay", "assay_type": "functional, cell-based", "conditions": "Cricetulus griseus", "procedure,_shortened": "as §2", "values": [
      {"smiles": "O=C(O)[C@H]1C[C@@H](O)CN1Cc1cc(Cl)c(OCc2cccc(-c3ccccc3)c2Br)cc1OCc1ccc2nonc2c1", "Activity": "Active"},
      {"smiles": "Cc1c(COc2ccc(CN[C@H](CO)C(=O)O)c(OCc3cccc(C#N)c3)c2)cccc1-c1ccccc1", "Activity": "Active"}
    ]},
    {"tested_on": "MC-38", "assay": "Cytotoxicity against mouse MC38 cells assessed as inhibition of cell viability at 10 uM incubated for 24 hrs by MTT assay", "assay_type": "functional, cell-based", "conditions": "not given", "procedure,_shortened": "as §2", "values": [
      {"smiles": "O=C(O)[C@H]1C[C@@H](O)CN1Cc1cc(Cl)c(OCc2cccc(-c3ccccc3)c2Br)cc1OCc1ccc2nonc2c1", "Activity": "Active"},
      {"smiles": "Cc1c(COc2ccc(CN[C@H](CO)C(=O)O)c(OCc3cccc(C#N)c3)c2)cccc1-c1ccccc1", "Activity": "Active"}
    ]},
    {"molecular_target": "T1, Programmed cell death protein 1/Programmed cell death 1 ligand 1", "assay": "Inhibition of human PD-1/PD-L1 interaction in human Jurkat cells expressing PD-1/NFAT/Luc cocultured with CHO-K1 cells expressing PD-L1/aAPC assessed as Jurkat T-lymphocyte activation measured after 6 hrs by luciferase reporter gene based luminescence assay", "assay_type": "cell-based", "conditions": "not given", "units": {"EC50": "nM"}, "values": [
      {"smiles": "Cc1c(COc2ccc(CN[C@H](CO)C(=O)O)c(OCc3cccc(C#N)c3)c2)cccc1-c1ccccc1", "EC50": 2080}
    ]},
    {"molecular_target": "Programmed cell death protein 1/Programmed cell death 1 ligand 1 (Homo sapiens) (UniProt Q15116+Q9NZQ7)", "conditions": "Jurkat, time 6.0 hrs", "values": [
      {"smiles": "Cc1c(COc2ccc(CN[C@H](CO)C(=O)O)c(OCc3cccc(C#N)c3)c2)cccc1-c1ccccc1", "RLU": 1.83}
    ]}
  ]
}
